7 compounds from ChEMBL document CHEMBL3580581, “Bisabolane Sesquiterpenoids from the Plant Endophytic Fungus Paraconiothyrium brasiliense” (J Nat Prod, 2015) can be followed below.

As a reminder, the IC50 is the concentration at which inhibition is half-maximal.

In data set [1] the test system is A549. The data set can be described thus: Cytotoxicity against human A549 cells assessed as reduction in cell viability at 50 uM by MTS assay. Type of data set: functional, cell-based. The gist of the method:
(§1)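 MTS viability assay. Cells were seeded at 5 × 10^3 per well for 24 h, then exposed to serial dilutions (5, 10, 15, 20, and 50 μM) in medium with 10% FBS and grown for the indicated duration. Controls got DMSO. MTS was added for 1 h at 37 °C and absorbance read at 490 nm. Results are % of control, with IC50 calculated.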
(In general: Tetrazolium assays rely on reduction of a dye to a coloured formazan, in cell work by metabolically active cells.)

Data set [2] has as its system CNE1-LMP1. The data set can be described thus: Cytotoxicity against human CNE1-LMP1 cells assessed as reduction in cell viability at 50 uM by MTS assay. It counts as functional, cell-based. The gist of the method:
as §1

The subject of data set [3] is A-375. The data set can be described thus: Cytotoxicity against human A375 cells assessed as reduction in cell viability at 50 uM by MTS assay. Type of data set: functional, cell-based. In outline: as §1
Data set [4] concerns MCF7. The data set can be described thus: Cytotoxicity against human MCF7 cells assessed as reduction in cell viability at 50 uM by MTS assay. Type of data set: functional, cell-based. In outline: as §1
Data set [5] deals with MGC. The data set can be described thus: Cytotoxicity against human MGC cells assessed as reduction in cell viability at 50 uM by MTS assay. Type of data set: functional, cell-based. The gist of the method: as §1
The subject of data set [6] is ECa-109. The data set can be described thus: Cytotoxicity against human EC109 cells assessed as reduction in cell viability at 50 uM by MTS assay. Type of data set: functional, cell-based. In outline: as §1
Data set [7] concerns PANC-1. The data set can be described thus: Cytotoxicity against human PANC1 cells assessed as reduction in cell viability at 50 uM by MTS assay. Type of data set: functional, cell-based. The gist of the method:
as §1

For data set [8], the system named is Hep 3B2. The data set can be described thus: Cytotoxicity against human Hep3B2 cells assessed as reduction in cell viability at 50 uM by MTS assay. Type of data set: functional, cell-based. In outline:
as §1

For data set [9], the system named is HaCaT. The data set can be described thus: Cytotoxicity against human HaCaT cells assessed as reduction in cell viability at 50 uM by MTS assay. It counts as cell-based. In outline: as §1
The nature of data set [10]: Cytotoxicity against mouse NIH/3T3 cells assessed as reduction in cell viability at 50 uM by MTS assay. It counts as cell-based. Particulars: nih3t3, 50 µM. In outline:
as §1

Data set [11] in a line: Cytotoxicity against human CNE1-LMP1 cells assessed as reduction in cell viability by MTS assay. Type of data set: functional, cell-based. In outline: as §1
Data set [12] is described as follows: Cytotoxicity against human MGC cells assessed as reduction in cell viability by MTS assay. It counts as functional, cell-based. In outline:
as §1

Data set [13] can be described thus: Cytotoxicity against human EC109 cells assessed as reduction in cell viability by MTS assay. Type of data set: functional, cell-based. Particulars: ECa-109. The gist of the method: as §1
A short description of data set [14]: Cytotoxicity against human PANC1 cells assessed as reduction in cell viability by MTS assay. Type of data set: functional, cell-based. Particulars: PANC-1. The gist of the method:
as §1

The nature of data set [15]: Cytotoxicity against human Hep3B2 cells assessed as reduction in cell viability by MTS assay. It counts as functional, cell-based, Hep 3B2. Particulars: Hep3B. In outline: as §1
Data set [16] can be described thus: Cytotoxicity against mouse NIH/3T3 cells assessed as reduction in cell viability by MTS assay. Particulars: NIH3T3. Type of data set: cell-based. In outline:
as §1

In data set [17] the test system is A549. The data set can be described thus: Cytotoxicity against human A549 cells assessed as reduction in cell viability by MTS assay. Type of data set: functional, cell-based. The gist of the method: as §1
Data set [18] deals with A-375. The data set can be described thus: Cytotoxicity against human A375 cells assessed as reduction in cell viability by MTS assay. It counts as functional, cell-based. In outline: as §1
Data set [19] deals with MCF7. The data set can be described thus: Cytotoxicity against human MCF7 cells assessed as reduction in cell viability by MTS assay. It counts as functional, cell-based.
Data set [20] has as its system HaCaT. The data set can be described thus: Cytotoxicity against human HaCaT cells assessed as reduction in cell viability by MTS assay. It counts as cell-based. The gist of the method: as §1
In data set [21] the test system is MCF7. The data set can be described thus: Reduction in glucose uptake in human MCF7 cells assessed per 10^5 cells at 20 uM incubated for 12 hrs (reference value: 5.6 nM/hr/10^5 cells). It counts as functional. The gist of the method: (§2)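 Cells were seeded and after 24 h switched to fresh medium with 10% FBS, with or without 20 μM compound. After 12 h, supernatant glucose and lactate were measured on an automatic biochemistry analyzer. Cell numbers were counted in parallel by MTS. Rates (nmol/h/10^5 cells) were computed as the difference from blank medium divided by 12 h and by cell number. LY294002 served as positive control.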

The subject of data set [22] is MCF7. The data set can be described thus: Reduction in lactate secretion in human MCF7 cells assessed per 10^5 cells at 20 uM incubated for 12 hrs. It counts as functional. In outline:
as §2

Data set [23] concerns HaCaT. The data set can be described thus: Toxicity in human HaCaT cells assessed as reduction in glucose uptake per 10^5 cells at 20 uM incubated for 12 hrs. Type of data set: cell-based. In outline: as §2
For data set [24], the system named is HaCaT. The data set can be described thus: Toxicity in human HaCaT cells assessed as reduction in lactate secretion per 10^5 cells at 20 uM incubated for 12 hrs. It counts as cell-based. In outline: as §2
Data set [25] relates to MCF7. The data set can be described thus: Reduction in ATP generation in human MCF7 cells at 20 uM incubated for 12 and 24 hrs. It counts as functional, cell-based. In outline: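 MCF-7 cells were exposed to 20 μM for 2, 4, 6, 8, 12 and 24 h. ATP was measured with a commercial kit, quantified against an ATP standard curve and expressed as % of the control group.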
The subject of data set [26] is MCF7. The data set can be described thus: Reduction in hexokinase-2 protein expression in human MCF7 cells by SDS-PAGE and Western blotting method. It counts as functional, cell-based. Particulars: TDE = time-dependent effect. The gist of the method:
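MCF-7 cells were treated for 1, 3, 6, 12, 24 and 48 h and lysed in cold buffer. 50 μg protein was run on 10% SDS-PAGE and transferred to nitrocellulose. Membranes were probed with anti-HK2 primary antibody at 4 °C overnight, then HRP secondary for 1 h at room temperature, with ECL detection. α-Tubulin was the internal control.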
(In general: A western blot detects proteins with antibodies after separation by electrophoresis.)

Active and inactive are the calls of the source. The rule behind the calls is not given here.

Take `C=C1CCC(C2=C/C(=C/C(C)C(N)=O)OC2=O)CC1` (racemic): the outcome in data set [1], in data set [2], in data set [3], in data set [4], in data set [5] and in data set [6] was inactive. In addition, the outcome in [7] and in [8] was inactive. The Activity result in data set [9] and in data set [10] was “Non-toxic” throughout.

On to `CC(=O)OC[C@]1(O)CC[C@H](C2=C/C(=C/C(C)C(N)=O)OC2=O)CC1` (mixture of isomers), for which the outcome in [1], in data set [2], in data set [3], in data set [4], in data set [5] and in data set [6] was inactive. For the same compound, the outcome in data set [7] and in [8] was inactive. Further, the Activity result in data set [9] and in [10] was “Non-toxic” throughout.

Take `CC(=O)O[C@H]1C(=O)[C@@]2(C)[C@H]([C@H](OC(=O)c3ccccc3)[C@]3(O)C[C@H](OC(=O)[C@H](O)[C@@H](NC(=O)c4ccccc4)c4ccccc4)C(C)=C1C3(C)C)[C@]1(OC(C)=O)CO[C@@H]1C[C@@H]2O` [PACLITAXEL]: the IC50 in data set [11] was 0.0042 µM; in [12], 0.0064 µM; in data set [13] it was 0.14 µM; in data set [14] it was 0.0011 µM; in [15], 0.016 nM; in data set [16] it was 4.2 µM.

In the case of `CC(/C=C1/C=C([C@H]2CC[C@@](O)(CO)CC2)C(=O)O1)C(N)=O` (mixture of isomers), the result in data set [1], in [2], in data set [3], in data set [4], in data set [5] and in data set [6] was inactive. Further, the outcome in data set [7] and in [8] was inactive. The Activity result in data set [9] and in [10] was “Non-toxic” each time.

As to `C/C(=C\c1cc([C@H]2CC[C@@](O)(CO)CC2)co1)C(N)=O`, the outcome in data set [1], in data set [2], in [3], in [4], in [5] and in data set [6] was inactive. The outcome in data set [7] and in data set [8] was inactive. The Activity result in [9] and in data set [10] was “Non-toxic” in each case.

For the compound `C=C1CCC(C2=C/C(=C\C(C)C(N)=O)OC2=O)CC1` (racemic), the outcome in data set [1], in data set [2], in data set [3], in [4], in data set [5] and in [6] was inactive. Also, the result in [7] and in [8] was inactive. Also, the Activity result in [9] and in [10] was “Non-toxic” throughout.

As for `C=C1CCC(c2coc(/C=C(\C)C(N)=O)c2)CC1`, the IC50 was more than 50 µM in data set [17]; more than 50 µM in [11]; more than 50 µM in data set [18]; 8.4 µM in [19]; 14.7 µM in data set [12]; more than 50 µM in data set [13]. Also, the IC50 in data set [14] was more than 50 µM; in [15], more than 50000 nM; in data set [20] it was more than 50 µM; in data set [16], more than 50 µM. The Activity in data set [21] is 4.2 nM/h; in [22], 0.5 nM/h; in [23], “Non-toxic”; in [24] it was “Non-toxic”. The inhibition entry in [25] is “Active”. Further, in [26], the inhibition result was “tde”.
